{"data": "Results gathered from unrelated publications", "target": "Cyclin-dependent kinase 9 (CDK9, Homo sapiens, UniProt P50750)", "note": "Lines come from different studies, so protocols differ."}
{"Structure (SMILES)": "Nc1c(C(=O)NCc2ccc(C(=O)NCCCC3CCCCC3)cc2)cnn1-c1ccccc1", "read-out": "cell-free assay", "technique": "competition with immobilised ligand", "concentration": "0.1 µM", "remaining binding [%]": 100}
{"Structure (SMILES)": "C=CC(=O)N1CCC(C(=O)NCC(=O)N2CCN(c3nc(-c4cnc(N)nc4C(F)F)nc(N4CCOCC4)n3)CC2)CC1", "read-out": "binding", "technique": "competition with immobilised ligand", "concentration": "1 µM", "remaining binding [%]": 98}
{"Structure (SMILES)": "N[C@@H]1CCN(c2nccc(-c3cnn4ncccc34)n2)C1", "read-out": "binding", "concentration": "1 µM", "remaining binding [%]": 100}
{"Structure (SMILES)": "N#Cc1ccccc1CSc1nnc2c(n1)[nH]c1ccccc12", "read-out": "binding", "technique": "competition with immobilised ligand", "concentration": "10 µM", "remaining binding [%]": 84}
{"Structure (SMILES)": "COc1cnc(Nc2cccc(S(N)(=O)=O)c2)nc1N1CCN(c2ccccc2)C(=O)C1", "read-out": "binding", "technique": "competition with immobilised ligand", "concentration": "1 µM", "remaining binding [%]": 100}
{"Structure (SMILES)": "Nc1ncc2c(n1)-c1c([nH]c3ccc(C#CC4CC4)cc13)CCCC2", "read-out": "binding", "technique": "competition with immobilised ligand", "concentration": "1 µM", "remaining binding [%]": 91}
{"Structure (SMILES)": "O=C(c1ccc(Nc2ncc(Cl)c(-c3cc4ccccc4s3)n2)cc1)N1CCC(N2CCCC2)CC1", "read-out": "binding", "technique": "competition with immobilised ligand", "concentration": "1 µM", "remaining binding [%]": 82}
{"Structure (SMILES)": "C[C@@H]1CN(c2ccc3ncc(-c4ccc5[nH]nc(C6CC6)c5c4)n3n2)C[C@H](C)O1", "read-out": "binding", "technique": "competition with immobilised ligand", "concentration": "0.5 µM", "remaining binding [%]": 78}
{"Structure (SMILES)": "CS(=O)(=O)N1CCCC(NC(=O)[C@H](CCC2CCCCC2)NC(=O)c2ccc(CNc3ncnc4c3nnn4-c3ccccc3)cc2)C1 (stereo partly drawn)", "read-out": "cell-free assay", "technique": "competition with immobilised ligand", "concentration": "0.1 µM", "remaining binding [%]": 87}
{"Structure (SMILES)": "FC(F)(F)Oc1cccc(-c2cnc3ccc(-c4ccncc4)nn23)c1", "read-out": "cell-free assay", "technique": "competition with immobilised ligand", "concentration": "5 µM", "remaining binding [%]": 89}
{"Structure (SMILES)": "COc1ccnn2ncc(-c3ccnc(N(C)C)n3)c12", "read-out": "binding", "concentration": "1 µM", "remaining binding [%]": 100}
{"Structure (SMILES)": "O=C(O)[C@H]1[C@H](Cn2nnc3ccccc3c2=O)CC[C@@H]1C(=O)c1ccc(OCCC2CCOCC2)cc1", "read-out": "cell-free assay", "technique": "competition with immobilised ligand", "concentration": "1 µM", "remaining binding [%]": 72}
{"Structure (SMILES)": "c1cnn2ncc(-c3ccnc(N4CCC45COC5)n3)c2c1", "read-out": "binding", "concentration": "1 µM", "remaining binding [%]": 93}
{"Structure (SMILES)": "Cc1c(C(=O)O)cc(-c2ccc(C3CCNCC3)cc2)c2ccc(-c3ccc(C(F)(F)F)cc3)cc12", "read-out": "binding", "technique": "competition with immobilised ligand", "concentration": "1 µM", "remaining binding [%]": 100}
{"Structure (SMILES)": "O=C(c1ccc(Nc2nccc(-c3cc4ccccc4s3)n2)cc1)N1CCC(N2CCCC2)CC1", "read-out": "binding", "technique": "competition with immobilised ligand", "concentration": "1 µM", "remaining binding [%]": 85}
{"Structure (SMILES)": "CN(C)c1nccc(-c2cnn3ncccc23)n1", "read-out": "binding", "concentration": "1 µM", "remaining binding [%]": 100}
{"Structure (SMILES)": "Nc1cnc(N2CCc3cc(S(=O)(=O)Nc4c(F)cc(Cl)cc4F)cc(N4CCCC4=O)c32)nc1", "read-out": "cell-free assay", "technique": "competition with immobilised ligand", "concentration": "1 µM", "remaining binding [%]": 100}
{"Structure (SMILES)": "O=C(Nc1c[nH]nc1C(=O)NC1CCNCC1)c1cc(F)cc(F)c1", "read-out": "binding", "technique": "competition with immobilised ligand", "concentration": "1 µM", "remaining binding [%]": 72}
{"Structure (SMILES)": "C[C@@H]1CCN(c2nccc(-c3cnn4ncccc34)n2)C1", "read-out": "binding", "concentration": "1 µM", "remaining binding [%]": 87}
{"Structure (SMILES)": "COc1ncc2cc3ccccc3nc2c1C#N", "read-out": "cell-free assay", "technique": "competition with immobilised ligand", "concentration": "5 µM", "remaining binding [%]": 91}
{"Structure (SMILES)": "Cc1nccc(COC(=O)N2C[C@@H]3[C@@H](CNC(=O)c4ccc5[nH]nnc5c4)[C@@H]3C2)n1", "read-out": "cell-free assay", "technique": "competition with immobilised ligand", "concentration": "1 µM", "remaining binding [%]": 100}
{"Structure (SMILES)": "CN(C)c1ncc(F)c(-c2cnn3ncccc23)n1", "read-out": "binding", "concentration": "1 µM", "remaining binding [%]": 100}
{"Structure (SMILES)": "Cc1cnc(Nc2ccc(C(=O)N3CCC(N4CCCC4)CC3)cc2)nc1-c1cc2ccccc2s1", "read-out": "binding", "technique": "competition with immobilised ligand", "concentration": "1 µM", "remaining binding [%]": 82}
{"Structure (SMILES)": "CCOCCn1cc(C(=O)Nc2ccc(-n3nc(-c4cccnc4)cc3C(F)(F)F)cn2)ccc1=O", "read-out": "cell-free assay", "technique": "competition with immobilised ligand", "concentration": "1 µM", "remaining binding [%]": 97}
